In brackets after ≈: the same amount, converted by molar mass.
Tests used:
[1] = Half life in CD-1 mouse plasma at 1 uM by LC-MS/MS analysis; format: ADME, cell-free
Summary of the method: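 Lithium-heparinized CD-1 mouse plasma was spiked with 1 μM substrate and incubated at 37 °C for 3 h, sampling at 0, 0.167, 1, 2 and 3 h (n = 2). Samples underwent acetonitrile protein precipitation with tolbutamide as internal standard. Analysis was by reversed-phase UPLC-ESI-MS/MS in MRM mode.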

[2] = target: T1, Poly [ADP-ribose] polymerase tankyrase-1 (Homo sapiens, UniProt O95271); test: Inhibition of 6x-His-tagged TNKS1 (unknown origin) after 60 mins
T1 sequence (O95271 whole entry): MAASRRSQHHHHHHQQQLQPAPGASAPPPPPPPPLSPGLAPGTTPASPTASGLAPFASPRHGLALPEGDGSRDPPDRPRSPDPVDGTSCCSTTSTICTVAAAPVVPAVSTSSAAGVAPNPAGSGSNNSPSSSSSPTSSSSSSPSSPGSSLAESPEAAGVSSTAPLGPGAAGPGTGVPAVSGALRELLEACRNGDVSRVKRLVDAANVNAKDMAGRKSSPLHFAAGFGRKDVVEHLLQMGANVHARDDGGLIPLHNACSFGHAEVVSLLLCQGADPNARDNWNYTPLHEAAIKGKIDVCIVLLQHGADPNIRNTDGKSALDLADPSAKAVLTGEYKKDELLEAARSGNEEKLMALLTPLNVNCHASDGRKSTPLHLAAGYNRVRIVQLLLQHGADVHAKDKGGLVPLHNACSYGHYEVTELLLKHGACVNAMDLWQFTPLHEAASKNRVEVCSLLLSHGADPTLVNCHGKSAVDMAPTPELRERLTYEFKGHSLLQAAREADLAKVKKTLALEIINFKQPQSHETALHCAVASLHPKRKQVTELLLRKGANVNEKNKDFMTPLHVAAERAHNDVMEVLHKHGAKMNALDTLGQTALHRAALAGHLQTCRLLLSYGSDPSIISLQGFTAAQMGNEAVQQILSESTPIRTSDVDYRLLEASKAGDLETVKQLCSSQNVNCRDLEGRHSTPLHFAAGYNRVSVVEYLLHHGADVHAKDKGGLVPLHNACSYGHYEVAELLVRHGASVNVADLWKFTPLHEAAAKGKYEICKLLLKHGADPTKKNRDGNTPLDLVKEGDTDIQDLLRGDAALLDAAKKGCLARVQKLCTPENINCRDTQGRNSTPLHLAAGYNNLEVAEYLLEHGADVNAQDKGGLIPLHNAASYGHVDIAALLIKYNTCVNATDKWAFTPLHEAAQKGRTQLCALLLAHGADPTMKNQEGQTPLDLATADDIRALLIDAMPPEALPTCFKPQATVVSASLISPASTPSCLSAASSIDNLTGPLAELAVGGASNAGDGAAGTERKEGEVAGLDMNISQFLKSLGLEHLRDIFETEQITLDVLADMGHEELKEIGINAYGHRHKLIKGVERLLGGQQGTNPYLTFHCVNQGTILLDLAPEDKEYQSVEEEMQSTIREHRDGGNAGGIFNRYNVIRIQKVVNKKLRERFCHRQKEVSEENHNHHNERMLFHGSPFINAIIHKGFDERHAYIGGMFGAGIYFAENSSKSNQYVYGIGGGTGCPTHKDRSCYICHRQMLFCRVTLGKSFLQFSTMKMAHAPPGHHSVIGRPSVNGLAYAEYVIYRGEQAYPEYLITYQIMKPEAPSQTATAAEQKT

[3] = Inhibition of TNKS in human SW480 cells assessed as degradation of total pool of beta-catenin after 40 to 48 hrs; format: cell-based
Summary of the method: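 SW480 cells were seeded at 10 000/well in MEMα with 10% HI FBS, GlutaMAX, pyruvate and 10 mM HEPES. They were treated with a 10-point, 3-fold dilution series at 0.1% final DMSO for 40–48 h at 37 °C, then lysed. Total β-catenin was measured by MSD sandwich immunoassay (polyclonal capture, SULFO-TAG mAb detection).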

[4] = Intrinsic clearance in rat liver microsomes at 1 uM after 30 mins; format: ADME; settings: read-out: CLH
Summary of the method: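 Substrate depletion in rat liver microsomes: 0.25 mg protein/mL, 1 mM NADPH and 2 mM MgCl2 in 50 mM potassium phosphate, pH 7.4, prewarmed to 37 °C. Test compound was added to a final 1 μM, and parent loss was measured after 30 min at 37 °C.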

[5] = Solubility in fasted state simulated intestinal fluid at pH 6.8; format: ADME
[6] = Tmax in CD-1 mouse at 30 mg/kg, po; format: ADME, organism-based; parameters: dose 30 mg/kg, route oral; settings: in vivo
Summary of the method: (§1)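 Male CD-1 mice given a single oral dose of 30 mg/kg. Vehicle was 10% Pluronic F68, 30% HPBCD and 60% water, pH adjusted to 10.0 with NaOH for most compounds or to 2.5 with methanesulfonic acid for one. Mean plasma PK parameters were reported.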

[7] = Cmax in CD-1 mouse at 30 mg/kg, po; format: ADME, organism-based; parameters: dose 30 mg/kg, route oral; settings: in vivo; summary of the method: as §1
[8] = Fraction unbound in mouse plasma at 5 uM after 5 hrs by equilibrium dialysis method; format: ADME, cell-free
Summary of the method: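 Mouse plasma was spiked to a final 5 μM and equilibrium-dialyzed against plasma water (ultrafiltrate) for 5 h at 37 °C in a CO2 incubator, using a rapid equilibrium dialysis device. Fraction unbound was determined in duplicate.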

[9] = AUC (0 to infinity) in CD-1 mouse at 30 mg/kg, po; format: ADME, organism-based; parameters: time infinity, dose 30 mg/kg, route oral; settings: plasma; summary of the method: as §1
[10] = Inhibition of TNKS in human DLD1 cells expressing APC mutant assessed as inhibition of super-Topflash reporter gene transcription after 40 to 48 hrs by dual-glo luciferase reporter gene assay; format: cell-based; settings: DLD-1
Summary of the method: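 DLD-1 cells carried an 8× TCF-driven firefly luciferase and an EF1a-driven Renilla luciferase, and were seeded at 10 000/well in RPMI with 10% FBS without antibiotics. A 10-point, 3-fold dilution series starting at 10 μM was applied for 40–48 h at 37 °C. Firefly and Renilla activities were read with Dual-Glo reagents.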

[11] = Inhibition of TNKS in human SW480 cells assessed as accumulation of axin-2 into cytoplasmic foci after 24 hrs by Hoechst dye-based assay; settings: SW480, 24 h
[12] = Half life in rat at 0.5 mg/kg, iv; format: ADME, organism-based; parameters: dose 0.5 mg/kg, route intravenous; settings: in vivo
Summary of the method: (§2)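 Male rats received a single intravenous dose of 0.5 mg/kg. Mean clearance, steady-state volume of distribution and half-life were reported.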

[13] = Volume of distribution at steady state in rat at 0.5 mg/kg, iv; format: ADME, organism-based; parameters: dose 0.5 mg/kg, route intravenous; settings: in vivo, read-out: Vdss; summary of the method: as §2
[14] = Clearance in rat at 0.5 mg/kg, iv; format: ADME, organism-based; parameters: dose 0.5 mg/kg, route intravenous; settings: in vivo; summary of the method: as §2

Row | IC50 [2] [nM] | IC50 [3] [nM] | microsomal CLint at 1 µM [4] [µL/min/mg] | Structure (SMILES) | further results
1 | 31 | 300 | – | COc1ccccc1NC(=O)[C@H]1CC[C@H](NC(=O)CCc2nc3ccccc3c(=O)[nH]2)CC1 | half-life at 1 µM [1]: > 16.7 h
2 | 1750 | – | – | COc1cccc(C)c1NC(=O)c1ccc(NC(=O)CCc2nc3ccccc3c(=O)[nH]2)cc1 | half-life at 1 µM [1]: 4.5 h
3 | – | 16.7 | – | O=C(CCSc1nc2ccccc2c(=O)[nH]1)N[C@H]1CC[C@H](Oc2ccc(F)cc2)CC1 | –
4 | > 46000 | – | – | O=C(CCc1nc2ccccc2c(=O)[nH]1)Nc1ccc(-c2nc(-c3ccccc3)no2)cc1 | –
5 | 860 | 7720 | – | O=C(CCc1nc2ccccc2c(=O)[nH]1)Nc1ccc(-c2nc3ccccc3o2)cc1 | –
6 | 160 | – | – | Cc1ccnc2c(NC(=O)c3ccc(N4C(=O)[C@@H]5[C@H](C4=O)[C@@H]4C=C[C@H]5C4)cc3)cccc12 | –
7 | – | 17 | 20 | O=C(CCCc1nc2ccccc2c(=O)[nH]1)N[C@H]1CC[C@H](c2nnc(-c3ccccc3)o2)CC1 | solubility [5]: 11 µg/mL (≈ 24 µM)
8 | – | 15.4 | – | O=C(CCSc1nc2ccccc2c(=O)[nH]1)N[C@H]1CC[C@H](Oc2ccccn2)CC1 | –
9 | 1090 | > 10000 | – | Cn1c(-c2ccc(NC(=O)CCc3nc4ccccc4c(=O)[nH]3)cc2)nc2ccccc21 | half-life at 1 µM [1]: > 8.33 h
10 | – | 11 | 60 | O=C(CCSc1nc2c(c(=O)[nH]1)CCCC2)N[C@H]1CC[C@H](c2nnc(-c3ccccc3)o2)CC1 | Tmax [6]: 3.23 h; Cmax [7]: 3.6 µM; fraction unbound at 5 h, 5 µM [8]: 0.012; AUC(0-inf) [9]: 5.3 µM·h; IC50 [10]: 1.3 nM; solubility [5]: 8 µg/mL (≈ 16.7 µM); EC50 [11]: 14 nM
11 | – | 1170 | 206 | O=C(N[C@H]1CC[C@H](c2nnc(-c3ccccc3)o2)CC1)[C@@H]1CCCN(Cc2nc3ccccc3c(=O)[nH]2)C1 | solubility [5]: 43 µg/mL (≈ 83.9 µM)
12 | – | 120 | – | O=C(CCSc1nc2ccccc2c(=O)[nH]1)N[C@H]1CC[C@H](Oc2cccc(Cl)c2)CC1 | –
13 | – | 24.2 | – | N#Cc1cc(O[C@H]2CC[C@H](NC(=O)CCSc3nc4ccccc4c(=O)[nH]3)CC2)ccc1Cl | –
14 | – | 47.8 | – | N#Cc1cccc(O[C@H]2CC[C@H](NC(=O)CCSc3nc4ccccc4c(=O)[nH]3)CC2)c1 | –
15 | > 46000 | – | – | COc1ccccc1NS(=O)(=O)c1ccc(NC(=O)CCc2nc3ccccc3c(=O)[nH]2)cc1 | –
16 | 7460 | – | – | COc1ccccc1NC(=O)[C@H]1CC[C@@H](NC(=O)CCc2nc3ccccc3c(=O)[nH]2)CC1 | half-life at 1 µM [1]: > 16.7 h

Row | IC50 [2] [nM] | IC50 [3] [nM] | microsomal CLint at 1 µM [4] [µL/min/mg] | Structure (SMILES) | further results
17 | 210 | 3090 | – | COc1ccccc1NC(=O)c1ccc(NC(=O)CCc2nc3ccccc3c(=O)[nH]2)cc1C | half-life at 1 µM [1]: 0.717 h
18 | – | 1950 | 24 | O=C(CCc1nc2ncccc2c(=O)[nH]1)N[C@H]1CC[C@H](c2nnc(-c3ccccc3)o2)CC1 | –
19 | 400 | 5680 | – | COc1ccccc1N(C)C(=O)c1ccc(NC(=O)CCc2nc3ccccc3c(=O)[nH]2)cc1 | half-life at 1 µM [1]: 0.633 h
20 | – | 6.9 | – | O=C(CCSc1nc2ccccc2c(=O)[nH]1)N[C@H]1CC[C@H](Oc2ccncc2)CC1 | Tmax [6]: 0.67 h; Cmax [7]: 7 µM; fraction unbound at 5 h, 5 µM [8]: 0.032; half-life [12]: 0.7 h; AUC(0-inf) [9]: 11.5 µM·h; IC50 [10]: 0.7 nM; Vd [13]: 0.4 L/kg; clearance [14]: 11 mL/min/kg; EC50 [11]: 6.8 nM
21 | > 46000 | – | – | O=C(CCc1nc2ccccc2c(=O)[nH]1)Nc1ccc(-c2nc(-c3ccccc3)c[nH]2)cc1 | –
22 | – | 80 | < 14 | O=C(CCc1nc2ccccc2c(=O)[nH]1)N[C@H]1CC[C@H](c2nnc(-c3ccccc3)o2)CC1 | half-life at 1 µM [1]: > 8.33 h; solubility [5]: 16.2 µg/mL (≈ 36.5 µM); EC50 [11]: 640 nM
23 | – | 500 | > 399 | O=C(C[C@H]1CCCN1Cc1nc2ccccc2c(=O)[nH]1)N[C@H]1CC[C@H](c2nnc(-c3ccccc3)o2)CC1 | solubility [5]: 42 µg/mL (≈ 81.9 µM)
24 | – | 1020 | < 14 | O=C(CCc1nc2c(c(=O)[nH]1)CCCN2)N[C@H]1CC[C@H](c2nnc(-c3ccccc3)o2)CC1 | –
25 | – | 410 | – | O=C(CCc1nc2ccccc2c(=O)[nH]1)Nc1ccc(-c2nnc(-c3ccccc3)o2)cc1 | half-life at 1 µM [1]: 2.03 h; EC50 [11]: 2450 nM
26 | – | 20 | – | O=C(CCSc1nc2ccccc2c(=O)[nH]1)N[C@H]1CC[C@H](Oc2ccc(Cl)cc2)CC1 | –
27 | > 46000 | – | – | O=C(CCc1nc2ccccc2c(=O)[nH]1)Nc1ccc(-c2csc(-c3ccccc3)n2)cc1 | –
28 | – | 2130 | < 14 | O=C(CCSc1nccc(=O)[nH]1)N[C@H]1CC[C@H](c2nnc(-c3ccccc3)o2)CC1 | solubility [5]: 53 µg/mL (≈ 125 µM)
29 | 640 | > 10000 | – | O=C(CCc1nc2ccccc2c(=O)[nH]1)Nc1ccc(-c2c[nH]c(-c3ccccc3)n2)cc1 | half-life at 1 µM [1]: 0.883 h
30 | – | 91 | 20 | O=C(CSc1nc2ccccc2c(=O)[nH]1)N[C@H]1CC[C@H](c2nnc(-c3ccccc3)o2)CC1 | solubility [5]: 1 µg/mL (≈ 2.17 µM)
31 | – | 8.1 | – | N#Cc1ccc(O[C@H]2CC[C@H](NC(=O)CCSc3nc4ccccc4c(=O)[nH]3)CC2)cc1Cl | Tmax [6]: 1.58 h; Cmax [7]: 15.1 µM; fraction unbound at 5 h, 5 µM [8]: 0.002; AUC(0-inf) [9]: 100 µM·h; IC50 [10]: 1.1 nM; EC50 [11]: 8.4 nM
32 | – | 100 | 159 | O=C(CCCSc1nc2ccccc2c(=O)[nH]1)N[C@H]1CC[C@H](c2nnc(-c3ccccc3)o2)CC1 | solubility [5]: 1 µg/mL (≈ 2.04 µM)

— ChEMBL document CHEMBL3108694, “Development of novel dual binders as potent, selective, and orally bioavailable tankyrase inhibitors” (J Med Chem, 2013)
